As a reminder, the Kd is a measure of binding affinity in units of concentration. Low values mean a tighter complex, high ones a looser complex.

Here are results for five compounds from article PMC2193291 (The Journal of Experimental Medicine, 2000).

Where two headings read alike, the source gives them in different places.

Test [1] has as its target Human cRaf-1 C1 ZiF domain (Homo sapiens, UniProt P04049). Put plainly: Retinoid binding by quenching of intrinsic protein.
Test [2] deals with cRaf (Homo sapiens, UniProt P04049). Format: cell-based. An outline of the steps: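 COS-7 cells transfected with Flag-cRaf by calcium phosphate, kept 2 d in serum-free phenol-red-free DME, then given retinoids and/or scavengers (100 mM sodium azide, 1 mM N-acetylcysteine). UVB-irradiated at 400 μw/cm2 and incubated at 37°C for set times. Flag-Raf pulled down with anti-Flag M2 and washed in 0.5 M NaCl. Kinase reaction: 200 ng His-MEK(K97M), 60 μM ATP plus [γ-32P]ATP, 20 min, 30°C.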

The target in test [3] is Human PKCα C1A ZiF domain (Homo sapiens, UniProt P17252). Kind of test: Retinol binding by trp fluorescence quench, Gst fusion protein. An outline of the steps: (§1)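 Gst-ZiF fusions expressed in E. coli BL21/DE3 and purified on glutathione-agarose to >90%. Constructs: Drosophila C1A aa 40–101; C1B aa 105–261 plus trp 262; Vav aa 464–518 plus trp 519. Protein at 250 nM in helium-degassed PBS, titrated stepwise with all-trans retinol from a methanol stock. Trp emission 330 nm (excitation 280 nm), corrected for inner filtering. Kd from nonlinear fit over at least four independent measurements.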

In test [4] the target is Human PKCα C1B ZiF domain (Homo sapiens, UniProt P17252). Described as above. An outline of the steps: as §1
The target of test [5] is Human PKCδ C1A ZiF domain (Homo sapiens, UniProt Q05655). The test is described as above. In outline:
as §1

For test [6], the target named is Human PKCδ C1B ZiF domain (Homo sapiens, UniProt Q05655). Put plainly: Retinol binding by trp fluorescence quench, Gst fusion protein.
Test [7] concerns the target T1, Human PKCμ C1A ZiF domain (Homo sapiens, UniProt Q15139).
T1 sequence (Q15139 146-196 limits assumed): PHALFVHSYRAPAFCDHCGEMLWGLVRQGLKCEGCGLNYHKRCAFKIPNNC
Put plainly: Retinol binding by trp fluorescence quench, Gst fusion protein. An outline of the steps:
as §1

In test [8] the target is T2, Human PKCμ C1B ZiF domain (Homo sapiens, UniProt Q15139).
T2 sequence (Q15139 270-320 limits assumed): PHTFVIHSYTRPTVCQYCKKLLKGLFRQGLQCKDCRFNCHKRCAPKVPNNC
The description is as above. In outline: as §1

Test [9] concerns the target T3, Human PKCζ C1 ZiF domain (Homo sapiens, UniProt Q05513).
T3 sequence (Q05513 130-180 limits assumed): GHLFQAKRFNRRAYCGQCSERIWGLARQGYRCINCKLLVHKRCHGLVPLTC
Put plainly: Retinol binding by trp fluorescence quench, Gst fusion protein.

Test [10] addresses Drosophila PKC C1A ZiF domain (Drosophila melanogaster, UniProt P05130). Kind of test: Retinol binding by trp fluorescence quench, Gst fusion protein. An outline of the steps:
as §1

Test [11] has as its target Drosophila PKC C1B ZiF domain (Drosophila melanogaster, UniProt P05130). Described as above. An outline of the steps:
as §1

The target in test [12] is T4, S. cerevisiae PKC C1A ZiF domain (Saccharomyces cerevisiae, UniProt P24583).
T4 sequence (P24583 414-461 limits assumed): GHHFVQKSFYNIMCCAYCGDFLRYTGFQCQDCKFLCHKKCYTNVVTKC
Kind of test: Retinol binding by trp fluorescence quench, Gst fusion protein.

Test [13] deals with T5, S. cerevisiae PKC C1B ZiF domain (Saccharomyces cerevisiae, UniProt P24583).
T5 sequence (P24583 481-531 limits assumed): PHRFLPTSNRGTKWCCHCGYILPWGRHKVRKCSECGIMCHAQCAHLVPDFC
Put plainly: Retinol binding by trp fluorescence quench, Gst fusion protein. In outline: as §1

For test [14], the target named is T6, Human Vav C1 ZiF domain (Homo sapiens, UniProt P15498).
T6 sequence (P15498 with tags, fused parts or gaps): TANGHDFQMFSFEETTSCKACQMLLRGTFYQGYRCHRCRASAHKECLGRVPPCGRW
The test is described as above. In outline:
as §1

Test [15] has as its target Gst-Raf ZiF (human cRaf-1 ZiF domain) (Homo sapiens, UniProt P04049). Kind of test: Retinol binding by fluorescence resonance energy transfer.
Test [16] has as its system cRaf/MAPK (ERK1 and 2 phosphorylation). Kind of test: Oxidative. Format: cell-based. The following applies: 3T3 cells, 2 μM retinol.
Test [17] deals with PKCα (Mus musculus, UniProt P20444). Put plainly: PKCα immunoprecipitation/kinase assay of H2O2-activated 3T3 cells. Format: cell-based. An outline of the steps:
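3T3 cells retinol-depleted, some repleted 12 h with 2 μM retinol, then activated 10 min with graded H2O2 doses without staurosporine. Detergent lysates immunoprecipitated with PKCα antibody. Kinase activity measured in washed immunoprecipitates with H1 histone as substrate. Normalized data from six independent H2O2 titrations.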

Test [18] relates to MAPK (phospho-ERK). Kind of test: Peroxide activation of endogenous MAPK in Jurkat cells, phospho-ERK Western blot. The following applies: 100 μM H2O2, different concentrations of retinol. It is filed as cell-based. In outline:
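Jurkat cells grown serum-free and retinol-free, then given varying retinol concentrations. Activated 15 min later for 10 min with 100 μM H2O2. Endogenous MAPK activity read as phospho-ERK on Western blots.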

cRaf, sequence (P04049 whole entry): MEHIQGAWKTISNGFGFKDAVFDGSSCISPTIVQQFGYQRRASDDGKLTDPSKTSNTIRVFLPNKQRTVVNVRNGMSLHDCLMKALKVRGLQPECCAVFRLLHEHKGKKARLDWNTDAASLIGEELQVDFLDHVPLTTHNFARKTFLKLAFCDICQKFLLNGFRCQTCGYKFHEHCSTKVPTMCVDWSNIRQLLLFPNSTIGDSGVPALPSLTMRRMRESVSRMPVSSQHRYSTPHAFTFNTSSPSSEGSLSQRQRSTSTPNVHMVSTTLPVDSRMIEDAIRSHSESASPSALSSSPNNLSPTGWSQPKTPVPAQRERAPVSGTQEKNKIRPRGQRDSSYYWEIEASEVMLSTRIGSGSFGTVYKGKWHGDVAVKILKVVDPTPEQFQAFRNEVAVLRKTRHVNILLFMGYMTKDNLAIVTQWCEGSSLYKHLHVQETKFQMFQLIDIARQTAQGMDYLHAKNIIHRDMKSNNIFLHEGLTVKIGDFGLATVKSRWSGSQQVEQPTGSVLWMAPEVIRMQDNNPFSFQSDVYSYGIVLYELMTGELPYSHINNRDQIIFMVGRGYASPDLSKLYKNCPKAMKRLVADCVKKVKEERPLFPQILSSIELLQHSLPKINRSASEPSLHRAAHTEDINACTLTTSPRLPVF
Human PKCδ C1B ZiF domain, sequence (Q05655 231-280): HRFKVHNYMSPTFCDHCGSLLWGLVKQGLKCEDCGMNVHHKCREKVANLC
Human PKCδ C1A ZiF domain, sequence (Q05655 159-209): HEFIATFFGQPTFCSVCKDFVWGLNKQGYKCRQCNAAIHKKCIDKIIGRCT

Consider `CC(C=CC=C(C)C(O)CO)=CC=C1C(C)=CCCC1(C)C` (stereo not shown) [14HRR, 14-hydroxy-retro-retinol], for which the “Binding to native Gst-Raf4–256 (fluorescence quenching)” value in [1] (1-μM protein solution, native protein) was “saturable binding”.

Consider `CC(=O)N[C@@H](CS)C(=O)O` [N-acetylcysteine], for which the “Effect on UVB-induced Raf activation” value in [2] (N-acetylcysteine 1 mM) is reported as “abolished the Raf activation”.

Regarding `[2H]O[2H]` [deuterated water], the “Effect on UVB-induced Raf activity” value in [2] (addition of deuterated water) was “distinct, though moderate, enhancement”.

On to `CC1=C(/C=C/C(C)=C/C=C/C(C)=C/CO)C(C)(C)CCC1` [retinol, all-trans retinol], for which the Kd in [1] (Binding constant, cRaf-1 amino acids 136–195, trp fluorescence quench, ± SE) is 0.022 ± 0.0035 µM; in test [3], 0.0207 ± 0.004 µM; in test [4], over 0.5 µM; in test [5], 0.0952 ± 0.0013 µM; in [6], 0.0673 ± 0.0013 µM; in [7], 0.0181 ± 0.008 µM. The Kd was 0.0173 ± 0.004 µM in test [8]; 0.0341 ± 0.0067 µM in test [9]; 0.0185 ± 0.0037 µM in test [10]; over 0.5 µM in [11]; 0.0179 ± 0.0051 µM in test [12]; over 0.5 µM in test [13]. Moreover, the Kd in test [14] was over 0.5 µM; in test [15], 0.0258 µM. In addition, the FRET signal result in [15] (truncated Gst-Raf Zif136–186 lacking trp 187) was “did not elicit a FRET signal”. The “MAPK activity in retinol-repleted compared with retinol-deficient cultures” value in test [16] (300 μM H2O2, peak at 10–15 min, phosphorylated p42) is given as “two- to threefold higher”. For the same compound, in test [16] (5% FBS), the “MAPK activation by 5% FBS, retinol-sufficient vs retinol-deficient cultures” value was “no differences”. The “Activation of PKC by phorbol ester” value in test [17] (150 nM phorbol ester) is reported as “not significantly enhanced”. Besides, the “Increase of PKCα kinase activity at maximum stimulation over unstimulated cells” value in test [17] (3T3 cells, 200 μM H2O2, in the presence of 2 μM retinol, 6 experiments) was 20 fold. In addition, the “Optimum dose for enhancement of PKCα activation” value in test [17] (data not shown) is 1 µM. In test [17] (presence vs absence of retinol, 200 μM H2O2), the “Overall retinol enhancement effect on PKCα kinase activity” value came to 3 fold. For the same compound, the “Intrinsic PKC activation by retinol alone” value in test [17] (without H2O2) is reported as “no intrinsic PKC activation”. The “Augmentation of UVB-induced Raf kinase activity” value in test [2] (COS cells replenished with 2 μM retinol, UVB) turned out to be 2.2 ± 0.4 fold. Moreover, in test [18], the “Enhancement of MAPK activation by peroxide” value was “dose-dependent enhancement”.

In the case of `[N-]=[N+]=[N-].[Na+]` [sodium azide], the “Effect on UVB-induced Raf activation” value in test [2] (sodium azide 100 mM) was “abolished the Raf activation”.
